These results are taken from ChEMBL document CHEMBL3808312, “Bioactive Constituents of Glycyrrhiza uralensis (Licorice): Discovery of the Effective Components of a Traditional Herbal Medicine” (J Nat Prod, 2016).

Test [1] concerns Influenza A virus. Nature of the test: Antiviral activity against Influenza A virus A/WSN/33(H1N1) infected in MDCK cells at 100 uM preincubated with virus for 15 mins followed by cells addition measured at 36 hrs post infection. Format: functional, A/WSN/1933(H1N1). The essentials:
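MDCK canine kidney cells grown in DMEM and infected with influenza A/WSN/33 (H1N1). Compounds screened at 100 μM. Oseltamivir phosphate served as the positive control.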

The subject of test [2] is Influenza A virus. The test can be described thus: Antiviral activity against Influenza A virus A/WSN/33(H1N1) infected in dog MDCK cells preincubated with virus for 15 mins followed by cells addition measured at 36 hrs post infection. The following applies: A/WSN/1933(H1N1). Format: functional, organism-based.

What is called IC50 is the concentration needed to halve the response being measured. A high value points to weaker potency. As to `C[C@@]1(C(=O)O)CC[C@@]2(C)CC[C@@]3(C)C(=CC(=O)[C@H]4[C@]5(C)CC[C@@H](O[C@H]6O[C@@H](C(=O)O)[C@H](O)[C@@H](O)[C@@H]6O[C@H]6O[C@@H](C(=O)O)[C@@H](O)[C@@H](O)[C@@H]6O)[C@@](C)(CO)[C@H]5CC[C@@]43C)[C@@H]2C1`, the Activity in the test on Influenza A virus [1] worked out at 47%. Moreover, the IC50 in the test on Influenza A virus [2] was 39.6 µM.

In the case of `CC(=O)O[C@H]1C[C@@](C)(C(=O)O)C[C@H]2C3=CC(=O)[C@H]4[C@]5(C)CC[C@@H](O[C@@H]6O[C@H](C(=O)O)[C@@H](O)[C@H](O)[C@H]6O[C@H]6O[C@@H](C(=O)O)[C@H](O)[C@@H](O)[C@@H]6O[C@H]6O[C@H](C)[C@@H](O)[C@H](O)[C@@H]6O)C(C)(C)[C@H]5CC[C@]4(C)[C@@]3(C)CC[C@]12C`, the Activity in the test on Influenza A virus [1] was determined as 47%. Moreover, it took 39.6 µM to reach half-maximal inhibition in the test on Influenza A virus [2] (IC50).

In turn, `CC(=O)O[C@H]1C[C@@](C)(C(=O)O)C[C@H]2C3=CC(=O)[C@H]4[C@]5(C)CC[C@@H](O[C@@H]6O[C@H](C(=O)O)[C@@H](O)[C@H](O)[C@H]6O[C@H]6O[C@@H](CO)[C@H](O)[C@@H](O)[C@@H]6O[C@H]6O[C@H](C)[C@@H](O)[C@H](O)[C@@H]6O)C(C)(C)[C@H]5CC[C@]4(C)[C@@]3(C)CC[C@]12C` had an Activity in the test on Influenza A virus [1] of 47%. The same molecule returned an IC50 in the test on Influenza A virus [2] of 39.6 µM.

`CC(=O)O[C@H]1C[C@@](C)(C(=O)O)C[C@H]2C3=CC(=O)[C@H]4[C@]5(C)CC[C@@H](O[C@@H]6O[C@H](C(=O)O)[C@@H](O)[C@H](O)[C@H]6O[C@@H]6O[C@H](CO)[C@H](O)[C@H](O)[C@H]6O)C(C)(C)[C@H]5CC[C@]4(C)[C@@]3(C)CC[C@]12C`: in the test with Influenza A virus [1], the Activity is given as 47%. In the test on Influenza A virus [2], this molecule displayed an IC50 of 39.6 µM.

Take `CC(=O)O[C@@H]1C[C@](C)(C(=O)O)C[C@@H]2C3=CC(=O)[C@@H]4[C@@]5(C)CC[C@H](O[C@@H]6O[C@H](C(=O)O)[C@@H](O)[C@H](O)[C@H]6O[C@@H]6O[C@H](C(=O)O)[C@H](O)[C@H](O)[C@H]6O)C(C)(C)[C@@H]5CC[C@@]4(C)[C@]3(C)CC[C@]21C`: the Activity in the test on Influenza A virus [1] stood at 47%. The molecule also registered an IC50 in the test on Influenza A virus [2] of 39.6 µM.

`C[C@]1(C(=O)O)CC[C@]2(C)CC[C@]3(C)C(=CC[C@@H]4[C@@]5(C)CC[C@H](O[C@@H]6O[C@H](C(=O)O)[C@@H](O)[C@H](O)[C@H]6O[C@@H]6O[C@H](C(=O)O)[C@@H](O)[C@H](O)[C@H]6O)[C@](C)(CO)[C@@H]5CC[C@]43C)[C@H]2C1` returned an Activity with Influenza A virus [1] of 47%. The molecule also showed an IC50 in the test with Influenza A virus [2] of 39.6 µM.

In turn, `CC1(C)[C@@H](O[C@@H]2O[C@H](C(=O)O)[C@@H](O)[C@H](O)[C@H]2O[C@@H]2O[C@H](C(=O)O)[C@@H](O)[C@H](O)[C@H]2O)CC[C@]2(C)[C@H]3C(=O)C=C4[C@H]5C[C@@](C)(CO)C[C@@H](O)[C@]5(C)CC[C@@]4(C)[C@]3(C)CC[C@@H]12` showed an Activity with Influenza A virus [1] of 47%. Besides, in the test on Influenza A virus [2], the IC50 worked out at 39.6 µM.

In the test on Influenza A virus [1], `CC1(C)[C@@H](O[C@@H]2O[C@H](C(=O)O)[C@@H](O)[C@H](O)[C@H]2O)CC[C@]2(C)[C@H]3C(=O)C=C4[C@H]5C[C@@](C)(C(=O)O)CC[C@]5(C)CC[C@@]4(C)[C@]3(C)CC[C@@H]12` displayed an Activity of 47%. Also, in the test with Influenza A virus [2], the IC50 was found to be 39.6 µM.
